Test results as given in ChEMBL document CHEMBL1121598, “Acylthioxanthenes: agents which selectively reduce decerebrate rigidity in the cat” (1980).

Columns and labels:
Type in all cases: functional
Mus musculus = experiment: Reduction of locomotor activity count to 50% of the control in mouse after oral administration
In short: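 Mouse locomotor activity by Dews method, modified: drug given orally, activity measured for 5 min starting 1 h later. Dose (μmol/kg po) reducing locomotor activity count to 50% of control determined.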

Felis catus [1] = experiment: Reduction of the integrated electromyographic response by 50% in cat after intravenous administration
In short: (§1)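 Intercollicular decerebration of cats (midbrain sectioned between colliculi) under halothane, anesthesia then stopped; ≥1 h later, integrated EMG of quadriceps recorded in response to controlled stretches. Drug infused iv in saline in graded doses, stretch response repeated; dose (μmol/kg iv) reducing stretch response by 50% determined.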

[2] = Ratio of motor activity and activity A
Felis catus [3] = experiment: Dose of compound to reduce the integrated electromyographic response by 50% in cat after intravenous administration; value from second experiment.; in short: as §1
Felis catus [4] = experiment: Reduction of the integrated electromyographic response by 50% in cat after peroral administration
Felis catus [5] = experiment: Dose of compound to reduce the integrated electromyographic response by 50% in cat after peroral administration; Range is 5.1-12.5
Felis catus [6] = experiment: Dose of compound to reduce the integrated electromyographic response by 50% in cat after peroral administration; Range is 5.5-13.7

| Compound | Locomotor activity (Mus musculus) [µM/kg] | Activity A (Felis catus [1]) [µM/kg] | Ratio [2] | Activity A (Felis catus [3]) [µM/kg] | Activity B (Felis catus [4]) [µM/kg] | Activity B (Felis catus [5]) [µM/kg] | Activity B (Felis catus [6]) [µM/kg] |
| --- | --- | --- | --- | --- | --- | --- | --- |
| CCC(=O)c1ccc2c(c1)C(O)(CC1CCN(C)CC1)c1ccccc1S2 (configuration not stated) | >485 | 19.39 | > 25 |  |  |  |  |
| CC(=O)c1ccc2c(c1)C(O)(CC(C)CN(C)C)c1ccccc1S2 (configuration not stated) |  | 3.17 |  | >21.18 |  |  |  |
| CCC(=O)c1ccc2c(c1)/C(=C\C(CC)CN(C)C)c1ccccc1S2 (configuration not stated) | 280 | 4.14 | 68 |  |  |  |  |
| CC(=O)c1ccc2c(c1)/C(=C\CCN(C)C)c1ccccc1S2 | 33 | 0.54 | 60 |  | <5.4 |  |  |
| CC(C)C(=O)c1ccc2c(c1)/C(=C\CCN(C)C)c1ccccc1S2 | 89 | 0.4 | 218 |  |  |  |  |
| CC(CN1c2ccccc2Sc2ccc(S(=O)(=O)N(C)C)cc21)N(C)C (configuration not stated) [FONAZINE] | 860 | 4.67 | 184 |  | 8.1 |  |  |
| CN(C)CC/C=C1/c2ccccc2C=Cc2ccc(Cl)cc21 | 103 | 4.01 | 26 |  | >6.1 |  |  |
| CC(=O)c1ccc2c(c1)/C(=C\CCN(C)C)c1cc(Cl)ccc1S2 (stereo in doubt; 33) [listing 1 of 2 here] |  |  | 168 |  |  |  |  |
| CN(C)CCCN1c2ccccc2Sc2ccc(Cl)cc21 [CHLORPROMAZINE] | 39 | 0.25 |  |  | 2 |  |  |
| CC(=O)c1ccc2c(c1)/C(=C\CCN(C)C)c1cc(Cl)ccc1S2 (stereo in doubt; 33) [listing 2 of 2 here] | 89 | 0.53 |  |  | >5.4 |  |  |
| CCC(=O)c1ccc2c(c1)/C(=C\CCN(C)C)c1ccccc1S2 (stereo in doubt; 36) [listing 1 of 2 here] | 120 | 0.15 |  |  | 1.8 |  |  |
| CCC(=O)c1ccc2c(c1)/C(=C\CCN(C)C)c1cc(Cl)ccc1S2 | 695 | 1.08 | 644 |  | >9.6 |  |  |
| CCC(=O)c1ccc2c(c1)/C(=C\CCN1CCOCC1)c1ccccc1S2 | 125 | 0.27 | 463 |  |  |  |  |
| CCCC(=O)c1ccc2c(c1)/C(=C\CCN(C)C)c1ccccc1S2 | >501 | 1.5 | 334 |  |  | 5.1 |  |
| CC(=O)c1ccc2c(c1)/C(=C\CCN(C)C)c1cc(Cl)ccc1S2 (stereo in doubt; 32) [listing 1 of 2 here] | 96 | 0.81 |  |  |  |  |  |
| CC(=O)c1ccc2c(c1)/C(=C\C(C)CN(C)C)c1ccccc1S2 (configuration not stated) | 94 | 1.31 | 72 |  |  |  |  |
| CCC(=O)c1ccc2c(c1)/C(=C\C(C)CN1CCOCC1)c1ccccc1S2 (configuration not stated) | >659 | 6.5 | > 101 |  |  |  |  |
| CCC(=O)c1ccc2c(c1)/C(=C\C(C)CN(C)C)c1ccccc1S2 (configuration not stated) | 261 | 0.52 | 501 |  | >5.2 |  |  |
| CCC(=O)c1ccc2c(c1)C(=C1CCN(C)CC1)c1ccccc1S2 | 96 | 0.68 | 141 |  |  |  |  |

| Compound | Locomotor activity (Mus musculus) [µM/kg] | Activity A (Felis catus [1]) [µM/kg] | Ratio [2] | Activity A (Felis catus [3]) [µM/kg] | Activity B (Felis catus [4]) [µM/kg] | Activity B (Felis catus [5]) [µM/kg] | Activity B (Felis catus [6]) [µM/kg] |
| --- | --- | --- | --- | --- | --- | --- | --- |
| CC(=O)c1ccc2c(c1)N(CC(C)CN(C)C)c1cc(Cl)ccc1S2 (configuration not stated) | 161 | 0.32 | 506 |  | 1 |  |  |
| CCC(=O)c1ccc2c(c1)/C(=C\C(C)CN(C)C)c1cc(Cl)ccc1S2 (configuration not stated) | 534 | 1.3 | 411 |  | >9.3 |  |  |
| CC(=O)c1ccc2c(c1)C(CC(C)CN(C)C)c1ccccc1S2 (configuration not stated) | 377 | 2.08 | 181 |  | >13 |  |  |
| CCCCC(=O)c1ccc2c(c1)/C(=C\C(C)CN(C)C)c1ccccc1S2 (configuration not stated) | 132 | 3.29 | 40 |  |  |  |  |
| CCCC(=O)c1ccc2c(c1)N(CC(C)CN(C)C)c1ccccc1S2 (configuration not stated) | 136 | 0.65 | 209 |  | 1.2 |  |  |
| CCC(=O)c1ccc2c(c1)/C(=C\CCN1CCN(C)CC1)c1ccccc1S2 | 42 | 0.67 | 43 |  |  |  |  |
| CCCCC(=O)c1ccc2c(c1)/C(=C\CCN(C)C)c1ccccc1S2 |  | 1.35 |  |  |  |  |  |
| CC(=O)c1ccc2c(c1)N(CCCN(C)C)c1ccccc1S2 [ACEPROMAZINE] | 11 | 0.03 | 393 |  | 1 |  |  |
| CC(=O)c1ccc2c(c1)C(CCCN(C)C)c1ccccc1S2 (configuration not stated) | 57 | 0.9 | 63 |  |  |  | 5.5 |
| CC(=O)c1ccc2c(c1)/C(=C\CCN(C)C)c1cc(Cl)ccc1S2 (stereo in doubt; 32) [listing 2 of 2 here] |  |  | 119 |  |  |  |  |
| CN(C)CC/C=C1/c2ccccc2Sc2ccc(Cl)cc21 [CHLORPROTHIXENE] | 11 | 0.39 | 28 |  | 2.1 |  |  |
| CCCC(=O)c1ccc2c(c1)/C(=C\C(C)CN(C)C)c1ccccc1S2 (configuration not stated) | 195 | 1.22 | 160 |  |  |  |  |
| CCC(=O)c1ccc2c(c1)/C(=C\CCN(C)C)c1ccccc1S2 (stereo in doubt; 35) [listing 1 of 2 here] | 339 | 0.45 |  |  | 1.9 |  |  |
| CCC(=O)c1ccc2c(c1)/C(=C\CCN(C)C)c1ccccc1S2 (stereo in doubt; 36) [listing 2 of 2 here] |  |  | 800 |  |  |  |  |
| CC(/C=C1/c2ccccc2Sc2ccc(C(=O)C(C)C)cc21)CN(C)C (configuration not stated) | 145 | 0.67 | 216 |  |  |  |  |
| CCC(=O)c1ccc2c(c1)C(CCCN(C)C)c1cc(Cl)ccc1S2 (configuration not stated) | 343 | 6.17 | 56 |  |  |  |  |
| CCC(=O)c1ccc2c(c1)/C(=C\CCN(C)C)c1ccccc1S2 (stereo in doubt; 35) [listing 2 of 2 here] |  |  | 753 |  |  |  |  |
| CC(=O)c1ccc2c(c1)/C(=C\C(C)CN(C)C)c1cc(Cl)ccc1S2 (configuration not stated) | 192 | 1.19 | 161 |  |  |  |  |
